Source: ChEMBL document CHEMBL1649062, “Integration of lead optimization with crystallography for a membrane-bound ion channel target: discovery of a new class of AMPA receptor positive allosteric modulators” (J Med Chem, 2011)
Activity calls are given as the source filed them.

Experiments:
[1] = Apparent permeability of the compound; type: ADME; conditions: not told
In short: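 Artificial membrane permeability: donor holds 10 mM sample in pH 7.05 phosphate buffer with 0.5% hydroxypropylcyclodextrin. Membrane is 1.8% phosphatidylcholine and 1% cholesterol in decane. Donor and acceptor concentrations measured by LCMS after 3 h at room temperature; permeability expressed in nm/s.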

[2] = Half life in Gottingen minipig at 0.5 mg/kg, iv; type: ADME, organism-based, Sus scrofa; set-up: dose 0.5 mg/kg, route intravenous; conditions: pig, in vivo
In short: (§1)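 Male animals, n = 3 per species, given single iv and oral doses. Values are mean and range. Blood clearance is also expressed as % of liver blood flow, taken as (mL/min)/kg: rat 85, dog 31, minipig 30, cynomolgus monkey 44.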

[3] = biological target: Glutamate receptor 2 (Rattus norvegicus) (UniProt P19491); experiment: Allosteric modulation of GluA2 receptor flip isoform in rat hippocampal neuron at 10 uM by whole cell patch-clamp electrophysiology; type: tissue-based; conditions: Hippocampus
In short: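 Rat cultured hippocampal neurons; 30 μM AMPA applied for 2 s, with compound co-applied at 10 nM or 10 μM. Read-out is the increase in charge transfer, taken as the area under the current curve.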

[4] = Clearance in cynomolgus monkey at 0.25 mg/kg, iv and 1 mg/kg, po; type: ADME, organism-based, Macaca fascicularis; conditions: in vivo; in short: as §1
Rattus norvegicus [5] = experiment: Cognitive enhancing effect in Lister Hooded rat assessed as reversal of 24 hrs delay-induced cognitive deficit at 0.1 mg/kg, ip by novel object recognition test
Cytochrome P450 2D6 = Cytochrome P450 2D6 (Homo sapiens, UniProt P10635); experiment: Inhibition of human CYP2D6 by fluorescence assay; type: ADME
In short: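 Recombinant human CYP bactosomes (0.1 mg/mL) in 50 mM potassium phosphate pH 7.4, preincubated 10 min at 37 °C with test compound (0.1-10 μM, 7 concentrations) and fluorogenic substrate. Substrates: ethoxyresorufin 0.5 μM (1A2), FCA 50 μM (2C9), BMC 10 μM (2C19), MMC 10 μM (2D6), DEF 1 μM or 7-BQ 25 μM (3A4). Reaction started with NADPH regenerating system; metabolite formation read over 10 min. IC50 from percent of control rate; miconazole control; triplicate.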

Rattus norvegicus [6] = experiment: Neurotoxicity in Lister Hooded rat assessed proconvulsant effect at 30 mg/kg, ip by MEST test; type: toxicity, organism-based; set-up: dose 30 mg/kg, route intraperitoneal; conditions: in vivo
In short: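 Male Lister Hooded rats pretreated with compound, saline vehicle or picrotoxin 30 min before corneal electroshock (CC50 about 60–70 mA, 0.1 ms); tonic and tonic-clonic seizure threshold scored; brain concentrations taken from satellite rats sampled right after testing.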

Hepatocyte = experiment: Intrinsic clearance in cryopreserved rat hepatocytes assessed per gram of tissue; type: ADME, cell-based, Liver
In short: (§2)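 Cryopreserved hepatocytes at 70 000 cells/mL; intrinsic clearance expressed per gram of liver; single determination (human also n = 3).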

[7] = Clearance in rat at 3 mg/kg, po; type: ADME, organism-based; set-up: dose 3 mg/kg, route oral; conditions: in vivo
In short: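 Rats dosed orally at 3 mg/kg; blood sampled via the hepatic portal vein and heart. Estimated clearance derived from in vivo hepatic extraction, taking rat liver blood flow as 85 (mL/min)/kg.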

Brain [8] = experiment: Drug level in Lister Hooded rat assessed per gram of tissue at 30 mg/kg, ip; type: ADME, organism-based; set-up: dose 30 mg/kg, route intraperitoneal; conditions: in vivo
In short: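 Male Lister Hooded rats pretreated 30 min before the maximal electroshock threshold test with compound or saline vehicle; picrotoxin served as positive control. Corneal current applied, CC50 about 60-70 mA, 0.1 ms. Brain levels measured in satellite rats sampled immediately after testing.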

Brain [9] = experiment: Drug level in Lister Hooded rat assessed per gram of tissue at 0.1 mg/kg, ip; type: ADME, organism-based; set-up: dose 0.1 mg/kg, route intraperitoneal; conditions: in vivo
In short: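 Male Lister Hooded rats (n = 9-12/group) tested for reversal of a 24 h delay-induced deficit in novel object recognition. Significant doses flagged. Brain concentrations measured in the study animals at the end of the test.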

Glutamate receptor 2 [10] = biological target: T1, Glutamate receptor 2 (Homo sapiens, UniProt P42262); experiment: Allosteric modulation of human recombinant GluA2 receptor flip isoform expressed in HEK293 cells at 10 uM by whole cell patch-clamp electrophysiology; type: cell-based
In short: (§3)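 Perforated-patch (amphotericin B) voltage clamp of HEK293 cells stably expressing human GluA2 flip (unedited) homotetramers, held at -60 mV. Extracellular solution in mM: 140 NaCl, 2 KCl, 1 MgCl2, 2 CaCl2, 12 HEPES, 10 D-glucose, pH 7.35. Currents evoked by 1 mM glutamate; compound at 100 nM or 10 μM. Read-out is percent increase in charge transfer (area under curve).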

Rattus norvegicus [11] = experiment: Cognitive enhancing effect in Lister Hooded rat assessed as reversal of 24 hrs delay-induced cognitive deficit at 0.3 mg/kg, ip by novel object recognition test
[12] = Half life in Swiss Beagle dog at 0.25 mg/kg, iv; type: ADME, organism-based, Canis lupus familiaris; set-up: dose 0.25 mg/kg, route intravenous; conditions: in vivo; in short: as §1
[13] = Cmax in Gottingen minipig at 1 mg/kg, po; type: ADME, organism-based, Sus scrofa; set-up: dose 1 mg/kg, route oral; conditions: pig, in vivo
[14] = Volume of distribution at steady state in Gottingen minipig at 0.5 mg/kg, iv and 1 mg/kg, po; type: ADME, organism-based, Sus scrofa; conditions: pig, in vivo, read-out: Vdss
In short: (§4)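 Male animals, n = 3 per species, given single iv and oral doses: Sprague-Dawley rat 2.5 iv / 3 po mg/kg; beagle dog 0.25 / 0.5; Göttingen minipig 0.5 / 1; cynomolgus monkey 0.25 / 1. Blood sampled; Vss from iv; bioavailability and Vss as mean [range]; Tmax as median [range].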

[15] = Half life in Swiss Beagle dog at 0.5 mg/kg, po; type: ADME, organism-based, Canis lupus familiaris; set-up: dose 0.5 mg/kg, route oral; conditions: in vivo
Rattus norvegicus [16] = experiment: Cognitive enhancing effect in Lister Hooded rat assessed as reversal of 24 hrs delay-induced cognitive deficit at 1 mg/kg, ip by novel object recognition test
[17] = Half life in Sprague-Dawley rat at 3 mg/kg, po; type: ADME, organism-based; set-up: dose 3 mg/kg, route oral; conditions: in vivo
[18] = Cmax in cynomolgus monkey at 1 mg/kg, po; type: ADME, organism-based, Macaca fascicularis; set-up: dose 1 mg/kg, route oral; conditions: in vivo
[19] = Intrinsic clearance in cryopreserved dog hepatocytes assessed per gram of tissue; type: ADME, cell-based, Canis lupus familiaris, Liver, Hepatocyte; in short: as §2
[20] = Cmax in rat at 3 mg/kg, po; type: ADME, organism-based; set-up: dose 3 mg/kg, route oral; conditions: in vivo
Glutamate receptor 2 [21] = biological target: T1, Glutamate receptor 2; experiment: Allosteric modulation of human recombinant GluA2 receptor flip isoform expressed in HEK293 cells at 100 nM by whole cell patch-clamp electrophysiology; type: cell-based; in short: as §3
[22] = Volume of distribution at steady state in cynomolgus monkey at 0.25 mg/kg, iv and 1 mg/kg, po; type: ADME, organism-based, Macaca fascicularis; conditions: in vivo, read-out: Vdss; in short: as §4
Rattus norvegicus [23] = experiment: Cognitive enhancing effect in Wistar rat assessed as reversal of scopolamine-induced amnesic deficit at 10 to 30 mg/kg, ip by passive avoidance test
Brain [24] = experiment: Brain tissue binding in rat at 3 mg/kg, po; type: ADME, organism-based; set-up: dose 3 mg/kg, route oral; conditions: in vivo
[25] = Half life in cynomolgus monkey at 1 mg/kg, po; type: ADME, organism-based, Macaca fascicularis; set-up: dose 1 mg/kg, route oral; conditions: in vivo
[26] = biological target: Voltage-gated inwardly rectifying potassium channel KCNH2 (Homo sapiens, UniProt Q12809); experiment: Inhibition of human ERG at 10 uM
In short: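 hERG tail current recorded from stably transfected cells, compound at a nominal 10 μM (stated as 3.6 μg/mL).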

T1 sequence (P42262 whole entry, canonical isoform): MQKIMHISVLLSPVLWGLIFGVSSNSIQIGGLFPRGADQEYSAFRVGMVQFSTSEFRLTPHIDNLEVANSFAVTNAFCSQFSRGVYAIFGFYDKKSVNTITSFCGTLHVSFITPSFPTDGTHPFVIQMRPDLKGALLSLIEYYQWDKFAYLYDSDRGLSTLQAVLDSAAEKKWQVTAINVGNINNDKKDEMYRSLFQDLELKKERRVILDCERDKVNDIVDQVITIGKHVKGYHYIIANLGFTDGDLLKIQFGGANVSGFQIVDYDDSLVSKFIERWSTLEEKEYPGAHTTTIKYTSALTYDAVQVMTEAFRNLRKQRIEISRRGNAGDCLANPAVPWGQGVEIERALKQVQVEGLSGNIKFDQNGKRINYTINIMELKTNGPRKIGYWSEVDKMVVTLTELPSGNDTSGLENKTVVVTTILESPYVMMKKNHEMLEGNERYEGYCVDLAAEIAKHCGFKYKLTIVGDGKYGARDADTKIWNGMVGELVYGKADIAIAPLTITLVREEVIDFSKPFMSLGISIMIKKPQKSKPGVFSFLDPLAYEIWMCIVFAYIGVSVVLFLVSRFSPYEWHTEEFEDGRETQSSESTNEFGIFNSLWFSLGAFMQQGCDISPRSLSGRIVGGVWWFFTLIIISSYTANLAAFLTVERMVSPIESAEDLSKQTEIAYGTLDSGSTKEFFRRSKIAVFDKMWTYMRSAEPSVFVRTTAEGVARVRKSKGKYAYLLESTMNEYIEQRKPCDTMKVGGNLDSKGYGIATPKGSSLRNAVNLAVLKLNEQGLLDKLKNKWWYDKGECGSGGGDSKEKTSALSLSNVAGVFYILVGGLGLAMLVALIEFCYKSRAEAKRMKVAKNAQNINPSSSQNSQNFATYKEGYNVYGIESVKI
Sequence of Voltage-gated inwardly rectifying potassium channel KCNH2 (Q12809 whole entry): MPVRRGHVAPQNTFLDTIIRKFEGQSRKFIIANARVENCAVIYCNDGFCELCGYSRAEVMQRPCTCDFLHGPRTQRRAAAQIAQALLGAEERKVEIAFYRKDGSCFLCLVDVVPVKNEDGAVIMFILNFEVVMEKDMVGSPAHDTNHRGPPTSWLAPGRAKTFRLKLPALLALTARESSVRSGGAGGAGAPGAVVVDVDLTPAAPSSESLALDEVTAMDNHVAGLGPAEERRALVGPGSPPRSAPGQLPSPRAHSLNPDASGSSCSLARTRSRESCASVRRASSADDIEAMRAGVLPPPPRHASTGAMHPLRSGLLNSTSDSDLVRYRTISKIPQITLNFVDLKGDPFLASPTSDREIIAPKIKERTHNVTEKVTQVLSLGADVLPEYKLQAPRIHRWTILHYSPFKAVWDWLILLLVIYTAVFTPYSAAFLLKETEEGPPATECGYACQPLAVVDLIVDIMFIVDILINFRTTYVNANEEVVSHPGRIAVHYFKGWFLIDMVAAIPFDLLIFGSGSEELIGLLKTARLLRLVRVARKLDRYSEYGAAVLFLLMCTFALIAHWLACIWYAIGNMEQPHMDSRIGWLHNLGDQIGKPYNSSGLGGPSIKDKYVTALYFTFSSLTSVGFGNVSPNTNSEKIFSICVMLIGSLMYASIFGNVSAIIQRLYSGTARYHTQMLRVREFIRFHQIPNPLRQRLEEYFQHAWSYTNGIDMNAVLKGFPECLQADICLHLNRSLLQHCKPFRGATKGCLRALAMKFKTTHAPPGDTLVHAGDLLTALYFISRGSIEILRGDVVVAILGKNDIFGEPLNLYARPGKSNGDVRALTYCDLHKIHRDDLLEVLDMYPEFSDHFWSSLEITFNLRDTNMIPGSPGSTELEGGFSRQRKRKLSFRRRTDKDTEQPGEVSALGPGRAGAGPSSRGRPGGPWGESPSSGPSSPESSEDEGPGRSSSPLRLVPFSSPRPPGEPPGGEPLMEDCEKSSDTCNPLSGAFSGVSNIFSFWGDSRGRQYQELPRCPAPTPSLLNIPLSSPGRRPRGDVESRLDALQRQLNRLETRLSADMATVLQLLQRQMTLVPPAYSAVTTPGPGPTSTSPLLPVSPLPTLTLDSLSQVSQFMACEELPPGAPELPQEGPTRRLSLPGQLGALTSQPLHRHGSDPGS
Sequence of Cytochrome P450 2D6 (P10635 whole entry): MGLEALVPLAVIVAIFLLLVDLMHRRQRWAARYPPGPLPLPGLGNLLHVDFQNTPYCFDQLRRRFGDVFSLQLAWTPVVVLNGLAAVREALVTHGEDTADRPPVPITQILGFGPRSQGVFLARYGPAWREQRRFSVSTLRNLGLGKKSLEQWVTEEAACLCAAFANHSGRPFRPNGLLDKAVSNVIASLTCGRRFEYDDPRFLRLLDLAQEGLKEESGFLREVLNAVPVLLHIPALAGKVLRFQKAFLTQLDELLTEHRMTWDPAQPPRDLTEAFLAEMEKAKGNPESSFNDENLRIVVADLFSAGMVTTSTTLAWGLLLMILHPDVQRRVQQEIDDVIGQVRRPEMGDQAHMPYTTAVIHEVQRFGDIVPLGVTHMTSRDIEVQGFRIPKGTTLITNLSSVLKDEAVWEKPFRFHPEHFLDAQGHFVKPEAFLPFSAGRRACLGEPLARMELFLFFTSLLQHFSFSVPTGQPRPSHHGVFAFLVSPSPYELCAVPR
Sequence of Glutamate receptor 2 (Rattus norvegicus) (P19491 whole entry, canonical isoform): as the sequence (P42262 whole entry, canonical isoform) above, with M191T, T291A, R764G, A852P counted along it

O=C(c1ccc(-n2nc(C(F)(F)F)c3c2CCCC3)cc1)N1CCCC1
Papp [1]: 415 nm/s
half-life [2]: 1.6 h
Activity [3]: 62%
clearance [4]: 2.28 L/h/kg
Activity (Rattus norvegicus [5]): Active
IC50 (Cytochrome P450 2D6): 6 µM
Activity (Rattus norvegicus [6]): Non-toxic
CL (Hepatocyte): 2.3 mL/min/g
CL/F [7]: 0.72 L/h/kg
Drug uptake (Brain [8]): 4686 ng/g
Drug uptake (Brain [9]): 9 ng/g
Activity (Glutamate receptor 2 [10]): 600%
Activity (Rattus norvegicus [11]): Active
half-life [12]: 1.3 h
Cmax [13]: 0.029 µg/mL
Vd [14]: 3.2 L/kg
half-life [15]: 0.9 h
Activity (Rattus norvegicus [16]): Active
half-life [17]: 2.3 h
Cmax [18]: 0.005 µg/mL
CL [19]: 2.6 mL/min/g
Cmax [20]: 0.228 µg/mL
Activity (Glutamate receptor 2 [21]): 21%
Vd [22]: 1.6 L/kg
Activity (Rattus norvegicus [23]): Active
Brain tissue binding (% bound) (Brain [24]): 99.4%
half-life [25]: 1.4 h
inhibition (INH) [26]: Not Active
